Laboratory results as given in ChEMBL document CHEMBL5370653, “Stereoselective Synthesis, Pro-resolution, and Anti-inflammatory Actions of RvD5n-3 DPA” (J Nat Prod, 2023).
The source made the active and inactive calls. No cut-off for these calls is given here.

How the values were obtained:
[1] = tested on: Neutrophil; test: Induction of phagocytosis in human neutrophils assessed as clearance of pHrodo red-conjugated zymosan A particles at 0.001 to 10 nM measured after 2 hrs by hoechst 33342 staining based high content imaging analysis; type: functional, cell-based; settings: dose 0.001-10 nM
How it was run: (§1)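 Blood neutrophils from healthy donors, Hoechst 33342-stained, in X-VIVO15 with 2 mM L-glutamine and 1% pen/strep, 250,000 cells/well, adhered 30 min at 37 °C. Pretreated 15 min at 37 °C with 0.001–10 nM or 0.05% ethanol vehicle. Then given IgG-opsonized pHrodo particles (S. aureus 5 μg/well, E. coli 5 μg/well, zymosan 2.5 μg/well). Signal rise imaged over 2 h. Mean ± SEM, N = 6 donors.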

[2] = tested on: Macrophage; test: Antiinflammatory activity in human macrophages assessed as increase in MerTK level at 10 nM incubated for 7 days by flow cytometry analysis; type: functional, cell-based; settings: time 7.0 day
How it was run: (§2)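 PBMCs from healthy donors (dextran RBC sedimentation, Histopaque-1077) seeded in low-adhesion plates, 800,000 cells/well. Differentiated to macrophages over 7 days in RPMI-1640 with 10% human serum and 20 ng/mL GM-CSF, with 10 nM test agent or 0.05% ethanol vehicle. Lifted with 5 mM EDTA, Fc-blocked with gamma globulins, surface-stained, then fixed/permeabilized for Arg1. Median fluorescence intensities analyzed by PLS-DA and VIP scores.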

[3] = tested on: Neutrophil; test: Induction of phagocytosis in human Neutrophil assessed as clearance of pHrodo red-conjugated Escherichia coli at 0.001 to 10 nM measured after 2 hrs by hoechst 33342 high content imaging analysis; type: functional, cell-based; settings: dose 0.001-10 nM; how it was run: as §1
[4] = tested on: Macrophage; test: Induction of phagocytosis in human macrophages assessed as clearance of pHrodo red-conjugated Escherichia coli at 0.001 to 10 nM measured after 2 hrs by hoechst 33342 staining based high content imaging analysis; type: functional, cell-based; settings: dose 0.001-10 nM
How it was run: (§3)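 Macrophages from donor PBMCs (7 days, RPMI-1640, 10% human serum, 20 ng/mL GM-CSF), 50,000 cells/well, adhered overnight, Hoechst-stained. Pretreated 15 min at 37 °C in RPMI-1640 with 0.001–10 nM or 0.05% ethanol vehicle. Opsonized pHrodo particles added (S. aureus or E. coli 5 μg/well, zymosan 2.5 μg/well). Phagocytosis imaged over 2 h. Mean ± SEM, N = 6 donors.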

[5] = tested on: Macrophage; test: Antiinflammatory activity in human macrophages assessed as decrease in CD142 level at 10 nM incubated for 7 days by flow cytometry analysis; type: functional, cell-based; settings: time 7.0 day; how it was run: as §2
[6] = Retention time of the compound in human serum by RP-LC-MS/MS; type: ADME, cell-free
How it was run: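 Pooled human serum (0.5 mL) mixed with 2 volumes cold MeOH containing d5-Maresin 1, held at −20 °C ≥45 min, then centrifuged. Automated C18 SPE at pH 3.5. Analyzed on a C18 Poroshell column at 0.5 mL/min with a MeOH/H2O/acetic acid gradient. MRM transition 361 > 199.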

[7] = tested on: Macrophage; test: Induction of phagocytosis in human macrophages assessed as clearance of pHrodo red-conjugated zymosan A particles at 0.001 to 10 nM measured after 2 hrs by hoechst 33342 staining based high content imaging analysis; type: functional, cell-based; settings: dose 0.001-10 nM; how it was run: as §3
[8] = tested on: Macrophage; test: Induction of phagocytosis in human macrophages assessed as clearance of pHrodo green conjugated Staphylococcus aureus at 0.001 to 10 nM measured after 2 hrs by hoechst 33342 staining based high content imaging analysis; type: functional, cell-based; settings: dose 0.001-10 nM; how it was run: as §3
[9] = tested on: Macrophage; test: Antiinflammatory activity in human macrophages assessed as increase in arginase-1 level at 10 nM incubated for 7 days by flow cytometry analysis; type: functional, cell-based; settings: time 7.0 day; how it was run: as §2
[10] = tested on: Macrophage; test: Antiinflammatory activity in human macrophages assessed as increase in CD163 at 10 nM incubated for 7 days by flow cytometry analysis; type: functional, cell-based; settings: time 7.0 day; how it was run: as §2
[11] = tested on: Neutrophil; test: Induction of phagocytosis in human neutrophils assessed as clearance of pHrodo green conjugated Staphylococcus aureus at 0.001 to 10 nM measured after 2 hrs by hoechst 33342 staining based high content imaging analysis; type: functional, cell-based; settings: dose 0.001-10 nM; how it was run: as §1
[12] = tested on: Macrophage; test: Antiinflammatory activity in human macrophages assessed as decrease in CD80 level at 10 nM incubated for 7 days by flow cytometry analysis; type: functional, cell-based; settings: time 7.0 day; how it was run: as §2

CC/C=C\C[C@H](O)/C=C/C=C\C/C=C\C=C\[C@@H](O)CCCCCC(=O)O
Activity [1]: Active | Activity [2]: Active | Activity [3]: Active | Activity [4]: Active | Activity [5]: Active | Retention_time [6]: 13.5 min | Activity [7]: Active | Activity [8]: Active | Activity [9]: Active | Activity [10]: Active | Activity [11]: Active | Activity [12]: Active
